As a reminder, the IC50 is the concentration needed to halve the response being measured. The Emax is the size of the effect at its maximum, as opposed to the concentration needed. The term EC50 denotes the concentration needed to bring the measured effect to its halfway point.

Results on 21 compounds are retold here after ChEMBL document CHEMBL5344461, “ZX703: A Small-Molecule Degrader of GPX4 Inducing Ferroptosis in Human Cancer Cells” (ACS Med Chem Lett, 2024).

Each structure is given as a SMILES string. Active and inactive are the calls of the source. The rule behind the calls is not given here. Some results are limits rather than exact numbers.

Experiment [1] concerns HT-1080. The experiment in a line: Antiproliferative activity against human HT-1080 cells assessed as inhibition of cell growth incubated for 24 hrs by CCK-8 assay. In kind it is functional, cell-based. The settings on record: for IC50: HT-1080, 24 h. A digest of the protocol: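 HT1080 cells exposed to compound for 24 h; viability read by CCK-8; IC50 from growth inhibition.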
(Formazan colour is commonly taken as a measure of viable cells.)

Experiment [2] deals with T1, von Hippel-Lindau disease tumor suppressor/Phospholipid hydroperoxide glutathione peroxidase GPX4 (Homo sapiens) (UniProt P40337+P36969). Briefly: PROTAC activity at VHL/GPX4 in human HT-1080 cells assessed as induction of protein degradation at 0.2 uM incubated for 12 hrs in presence of MG132 and chloroquine by Western blot analysis. In kind it is cell-based. In outline: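 HT1080 cells treated 12 h with degrader alongside MG132 (0.3 μM) and chloroquine (50 μM); chloroquine given as pretreatment. GPX4 detected by Western blot, band density quantified by gray-scale analysis.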
T1 sequence (P36969 whole entry, looked up): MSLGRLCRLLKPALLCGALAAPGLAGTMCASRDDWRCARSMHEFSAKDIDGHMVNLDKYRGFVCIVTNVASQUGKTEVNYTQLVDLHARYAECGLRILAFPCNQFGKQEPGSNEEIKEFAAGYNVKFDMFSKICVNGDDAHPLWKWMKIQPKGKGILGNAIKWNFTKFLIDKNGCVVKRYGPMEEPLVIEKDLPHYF
T1 sequence (P40337 whole entry, looked up): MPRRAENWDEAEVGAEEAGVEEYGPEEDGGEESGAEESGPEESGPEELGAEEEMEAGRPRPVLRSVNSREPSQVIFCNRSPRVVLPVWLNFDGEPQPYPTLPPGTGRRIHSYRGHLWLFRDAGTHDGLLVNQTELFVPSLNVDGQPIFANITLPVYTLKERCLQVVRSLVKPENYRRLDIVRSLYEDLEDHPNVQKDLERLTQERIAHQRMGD

Experiment [3] deals with T1, von Hippel-Lindau disease tumor suppressor/Phospholipid hydroperoxide glutathione peroxidase GPX4 (Homo sapiens). Briefly: PROTAC activity at VHL/GPX4 in human HT-1080 cells assessed as induction of protein degradation at 0.2 uM measured for 24 hrs by Western blot analysis. The format is cell-based. A digest of the protocol:
(§1)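 Time course in HT1080 cells at 0.2 μM compound. GPX4 detected by Western blot. Band density was quantified by gray-scale densitometry and normalized to GAPDH.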

For experiment [4] the target is unchanged. Briefly: PROTAC activity at VHL/GPX4 in human HT-1080 cells assessed as induction of protein degradation by measuring maximal degradation at 0.06 to 5 uM by Western blot analysis relative to control. The settings on record: dose 0.06-5 µM. In kind it is cell-based.
In experiment [5] the test system is HT-1080. The experiment in a line: Induction of ROS accumulation in human HT-1080 cells at 1 uM pretreated with ferroptosis inhibitor, Fer-1 for 2 hrs followed by compound addition and further incubated for 12 hrs by DCFH-DA staining based flow cytometry analysis. In kind it is functional, cell-based. In outline: (§2)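 HT1080 cells loaded with 10 μM DCFH-DA, then treated 12 h with compound at various concentrations; intracellular ROS measured by flow cytometry. For the rescue arm, cells were pretreated 2 h with ferroptosis inhibitor Fer-1 (5 μM) and kept in its presence.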

Experiment [6] relates to HT-1080. Briefly: Induction of ROS accumulation in human HT-1080 cells incubated for 12 hrs by DCFH-DA staining based flow cytometry analysis. The format is functional, cell-based. As to conditions: dose 0.25-1 µM. In outline: as §2
On the technique in general: A flow cytometer gives signals particle by particle.

For experiment [7], the target named is T1, von Hippel-Lindau disease tumor suppressor/Phospholipid hydroperoxide glutathione peroxidase GPX4 (Homo sapiens). The experiment in a line: PROTAC activity at VHL/GPX4 in human HT-1080 cells assessed as induction of protein degradation at 0.2 uM measured after 6 hrs by Western blot analysis relative to control. In kind it is cell-based. In outline:
as §1
For orientation: In western blotting, separated proteins are transferred to a membrane and probed.

The target is the same in experiment [8]. The experiment in a line: PROTAC activity at VHL/GPX4 in human HT-1080 cells assessed as induction of protein degradation at 0.2 uM measured after 12 hrs by Western blot analysis relative to control. The format is cell-based. In outline:
as §1

For experiment [9], the target named is von Hippel-Lindau disease tumor suppressor/Phospholipid hydroperoxide glutathione peroxidase GPX4 (Homo sapiens, UniProt P36969+P40337). The experiment in a line: (§3) PROTAC activity at VHL/GPX4 in human HT-1080 cells assessed as induction of protein degradation by Western blot analysis. The format is cell-based.
Sequence of von Hippel-Lindau disease tumor suppressor/Phospholipid hydroperoxide glutathione peroxidase GPX4 (P40337 whole entry): as the sequence (P40337 whole entry, looked up) above
Sequence of von Hippel-Lindau disease tumor suppressor/Phospholipid hydroperoxide glutathione peroxidase GPX4 (P36969 whole entry): as the sequence (P36969 whole entry, looked up) above
The target of experiment [10] is T1, von Hippel-Lindau disease tumor suppressor/Phospholipid hydroperoxide glutathione peroxidase GPX4 (Homo sapiens). Described as §3. The format is cell-based.
Experiment [11] has as its target Protein cereblon/Phospholipid hydroperoxide glutathione peroxidase GPX4 (Homo sapiens, UniProt P36969+Q96SW2). The experiment in a line: PROTAC activity at CRBN/GPX4 (unknown origin). In kind it is protein assay.

Sequence of Protein cereblon/Phospholipid hydroperoxide glutathione peroxidase GPX4 (Q96SW2 whole entry): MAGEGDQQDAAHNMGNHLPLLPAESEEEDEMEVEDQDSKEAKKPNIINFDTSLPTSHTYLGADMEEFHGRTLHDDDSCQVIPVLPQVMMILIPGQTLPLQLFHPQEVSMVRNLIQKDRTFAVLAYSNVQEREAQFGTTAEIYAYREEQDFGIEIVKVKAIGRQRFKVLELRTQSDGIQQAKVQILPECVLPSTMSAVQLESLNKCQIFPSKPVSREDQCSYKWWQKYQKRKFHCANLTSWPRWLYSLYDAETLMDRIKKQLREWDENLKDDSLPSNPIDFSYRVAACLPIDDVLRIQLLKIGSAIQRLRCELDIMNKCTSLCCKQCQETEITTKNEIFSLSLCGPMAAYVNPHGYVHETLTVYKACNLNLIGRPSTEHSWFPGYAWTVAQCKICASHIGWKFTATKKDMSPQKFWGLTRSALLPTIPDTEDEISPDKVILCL
Sequence of Protein cereblon/Phospholipid hydroperoxide glutathione peroxidase GPX4 (P36969 whole entry): as the sequence (P36969 whole entry, looked up) above

Take `Cc1ncsc1-c1ccc(CNC(=O)[C@@H]2C[C@@H](O)CN2C(=O)[C@@H](NC(=O)CCCCCOc2ccc(C(c3ccc(Cl)cc3)N3CCN(C(=O)c4noc(C)c4[N+](=O)[O-])CC3)cc2)C(C)(C)C)cc1` (stereo not given in full): in the experiment on HT-1080 [1], the IC50 worked out at 2290 nM.
Still for that read-out and setting: next, `Cc1ncsc1-c1ccc(CNC(=O)[C@@H]2C[C@@H](O)CN2C(=O)[C@@H](NC(=O)CCCCCCCCCCOc2ccc(C(c3ccc(Cl)cc3)N3CCN(C(=O)c4noc(C)c4[N+](=O)[O-])CC3)cc2)C(C)(C)C)cc1` (stereo not given in full): 889 nM; `Cc1ncsc1-c1ccc(CNC(=O)[C@@H]2C[C@@H](O)CN2C(=O)[C@@H](NC(=O)CCOc2ccc(C(c3ccc(Cl)cc3)N3CCN(C(=O)c4noc(C)c4[N+](=O)[O-])CC3)cc2)C(C)(C)C)cc1` (stereo not given in full): 2160 nM.
The same measure, in the same setting: for `Cc1ncsc1-c1ccc(CNC(=O)[C@@H]2C[C@@H](O)CN2C(=O)[C@@H](NC(=O)CCCCCCOc2ccc(C(c3ccc(Cl)cc3)N3CCN(C(=O)c4noc(C)c4[N+](=O)[O-])CC3)cc2)C(C)(C)C)cc1` (stereo not given in full) the value was 1360 nM.
Take `Cc1ncsc1-c1ccc(CNC(=O)[C@@H]2C[C@@H](O)CN2C(=O)[C@@H](NC(=O)CCCCCCCCCOc2ccc(C(c3ccc(Cl)cc3)N3CCN(C(=O)c4noc(C)c4[N+](=O)[O-])CC3)cc2)C(C)(C)C)cc1` (stereo not given in full): the outcome (in experiment [2]; with HT-1080 [5]) was inactive. Further, in experiment [3], the result was Active. The IC50 with HT-1080 [1] stood at 435 nM. Also, the Emax in experiment [4] was found to be 86%. Besides, the Activity entry in the experiment on HT-1080 [6] was “Dose-Dependent Effect”; in experiment [7] it was 50%; in [8], more than 80%; in experiment [10] it was “Dose-Dependent Effect”. In addition, in experiment [9], the concentration giving a half-maximal response (EC50) worked out at 135 nM.
In the case of `Cc1ncsc1-c1ccc(CNC(=O)[C@@H]2C[C@@H](O)CN2C(=O)[C@@H](NC(=O)COc2ccc(C(c3ccc(Cl)cc3)N3CCN(C(=O)c4noc(C)c4[N+](=O)[O-])CC3)cc2)C(C)(C)C)cc1` (stereo not given in full), the IC50 with HT-1080 [1] was 2140 nM.
With `Cc1ncsc1-c1ccc(CNC(=O)[C@@H]2C[C@@H](O)CN2C(=O)[C@@H](NC(=O)CCCOc2ccc(C(c3ccc(Cl)cc3)N3CCN(C(=O)c4noc(C)c4[N+](=O)[O-])CC3)cc2)C(C)(C)C)cc1` (stereo not given in full), the inhibition entry with HT-1080 [1] is “inactive”.
In the case of `Cc1ncsc1-c1ccc([C@H](C)NC(=O)[C@@H]2C[C@@H](O)CN2C(=O)[C@@H](NC(=O)CCCCCCCCCOc2ccc(C(c3ccc(Cl)cc3)N3CCN(C(=O)c4noc(C)c4[N+](=O)[O-])CC3)cc2)C(C)(C)C)cc1` (stereo not given in full), in the experiment with HT-1080 [1], the IC50 stood at 1210 nM.
For `Cc1onc(C(=O)N2CCN(C(c3ccc(Cl)cc3)c3ccc(Cl)cc3)CC2)c1[N+](=O)[O-]`, the IC50 in the experiment on HT-1080 [1] came to 153 nM.
In turn, `O=C1CCC(N2C(=O)c3cccc(NCCOCCOCCOCCn4cc(COc5ccc(N(C(=O)CCl)C(C(=O)NCCc6ccccc6)c6cccs6)cc5Cl)nn4)c3C2=O)C(=O)N1` (stereo not given) yielded an EC50 in [11] of 200 nM.
For `Cc1ncsc1-c1ccc(CNC(=O)[C@@H]2C[C@@H](O)CN2C(=O)[C@@H](NC(=O)CCCCCCCCOc2ccc(C(c3ccc(Cl)cc3)N3CCN(C(=O)c4noc(C)c4[N+](=O)[O-])CC3)cc2)C(C)(C)C)cc1` (stereo not given in full), the IC50 with HT-1080 [1] was determined as 767 nM.
With `Cc1ncsc1-c1ccc(CNC(=O)[C@@H]2C[C@@H](O)CN2C(=O)[C@@H](NC(=O)CCCCOc2ccc(C(c3ccc(Cl)cc3)N3CCN(C(=O)c4noc(C)c4[N+](=O)[O-])CC3)cc2)C(C)(C)C)cc1` (stereo not given in full), the IC50 in the experiment with HT-1080 [1] was 1540 nM.
With `Cc1ncsc1-c1ccc(CNC(=O)[C@@H]2C[C@@H](O)CN2C(=O)[C@@H](NC(=O)CCCCCCCOc2ccc(C(c3ccc(Cl)cc3)N3CCN(C(=O)c4noc(C)c4[N+](=O)[O-])CC3)cc2)C(C)(C)C)cc1` (stereo not given in full), the IC50 with HT-1080 [1] turned out to be 1680 nM.
Still for that read-out and setting: next, `Cc1ncsc1-c1ccc(CNC(=O)[C@@H]2C[C@@H](O)CN2C(=O)[C@@H](NC(=O)COCCOCCOCCOc2ccc(C(c3ccc(Cl)cc3)N3CCN(C(=O)c4noc(C)c4[N+](=O)[O-])CC3)cc2)C(C)(C)C)cc1` (stereo not given in full): 3240 nM; `Cc1ncsc1-c1ccc(CNC(=O)[C@@H]2C[C@@H](O)CN2C(=O)[C@@H](NC(=O)CN2CCN(CC3CCN(C(=O)COc4ccc(C(c5ccc(Cl)cc5)N5CCN(C(=O)c6noc(C)c6[N+](=O)[O-])CC5)cc4)CC3)CC2)C(C)(C)C)cc1` (stereo not given in full): 4760 nM.
Still for that read-out and setting: next, `Cc1ncsc1-c1ccc(CNC(=O)[C@@H]2C[C@@H](O)CN2C(=O)[C@@H](NC(=O)C2CCN(CC3CCN(C(=O)COc4ccc(C(c5ccc(Cl)cc5)N5CCN(C(=O)c6noc(C)c6[N+](=O)[O-])CC5)cc4)CC3)CC2)C(C)(C)C)cc1` (stereo not given in full): 4450 nM; `Cc1ncsc1-c1ccc(CNC(=O)[C@@H]2C[C@@H](O)CN2C(=O)[C@@H](NC2CC3(CCN(C(=O)COc4ccc(C(c5ccc(Cl)cc5)N5CCN(C(=O)c6noc(C)c6[N+](=O)[O-])CC5)cc4)CC3)C2)C(C)(C)C)cc1` (stereo not given in full): 1350 nM.
Consider `Cc1ncsc1-c1ccc(CNC(=O)[C@@H]2C[C@@H](O)CN2C(=O)[C@@H](NC(=O)COCCOc2ccc(C(c3ccc(Cl)cc3)N3CCN(C(=O)c4noc(C)c4[N+](=O)[O-])CC3)cc2)C(C)(C)C)cc1` (stereo not given in full), for which the IC50 with HT-1080 [1] amounted to 1830 nM.
As to `Cc1ncsc1-c1ccc(CNC(=O)[C@@H]2C[C@@H](O)CN2C(=O)[C@@H](NC(=O)CCCCCCCCCCCOc2ccc(C(c3ccc(Cl)cc3)N3CCN(C(=O)c4noc(C)c4[N+](=O)[O-])CC3)cc2)C(C)(C)C)cc1` (stereo not given in full), the half-inhibitory concentration (IC50) in the experiment with HT-1080 [1] worked out at 2350 nM.
Still for that read-out and setting: next, `Cc1ncsc1-c1ccc(CNC(=O)[C@@H]2C[C@@H](O)CN2C(=O)[C@@H](NC(=O)COCCOCCOCCOCCOc2ccc(C(c3ccc(Cl)cc3)N3CCN(C(=O)c4noc(C)c4[N+](=O)[O-])CC3)cc2)C(C)(C)C)cc1` (stereo not given in full): 4730 nM; `Cc1ncsc1-c1ccc(CNC(=O)[C@@H]2C[C@@H](O)CN2C(=O)[C@@H](NC(=O)COCCOCCOc2ccc(C(c3ccc(Cl)cc3)N3CCN(C(=O)c4noc(C)c4[N+](=O)[O-])CC3)cc2)C(C)(C)C)cc1` (stereo not given in full): 2070 nM.
